Test results as given in ChEMBL document CHEMBL3596132, “Antiproliferative activity of O4-benzo[c]phenanthridine alkaloids against HCT-116 and HL-60 tumor cells” (Bioorg Med Chem Lett, 2015).
pIC50: −log10 of the molar value.

What was measured:
Format in all cases: functional, cell-based
HCT-116 = experiment: Antiproliferative activity against human HCT116 cells assessed as inhibition of cell viability after 48 hrs by MTT assay; settings: HCT-116, 48 h
In short: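 HCT-116 cells seeded at 2.0 × 10^3 per well and allowed to attach for 24 h at 37 °C, 5% CO2. Agents were added in FBS-containing medium for 48 h. MTT (5 mg/mL in PBS stock) was then added for 4 h, formazan dissolved in DMSO, and absorbance read at 570 nm. Viability expressed as percent of untreated controls; IC50 reported.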

HL-60 = experiment: Antiproliferative activity against human HL60 cells assessed as inhibition of cell viability after 48 hrs by WST-1 assay; settings: HL-60, 48 h
In short: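 WST-1 assay. HL-60 cells were seeded at 1.0 × 10^4 per well in FBS-containing medium together with test agents and incubated 48 h. Absorbance read at 415 nm. Viability expressed as percent of untreated controls; IC50 reported.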

HepG2 = experiment: Cytotoxicity against human HepG2 cells

COc1ccc2c(cnc3c4cc5c(cc4ccc23)OCO5)c1OC
pIC50 (HCT-116): < 5.00
pIC50 (HL-60): < 5.00

COc1cc2c(cnc3c4cc5c(cc4ccc23)OCO5)cc1O
pIC50 (HCT-116): < 5.00
pIC50 (HL-60): < 5.00

COc1ccc2c(cnc3c4cc5c(cc4ccc23)OCO5)c1O
pIC50 (HCT-116): < 5.00
pIC50 (HL-60): < 5.00

COc1cc2c(cc1O)c[n+](C)c1c3cc4c(cc3ccc21)OCO4
pIC50 (HCT-116): < 5.00
pIC50 (HL-60): < 5.00

COc1cc2c[n+](C)c3c4cc5c(cc4ccc3c2cc1OC)OCO5 [NITIDINE CHLORIDE]
pIC50 (HepG2): 5.45
pIC50 (HCT-116): 5.35
pIC50 (HL-60): 5.47

COc1ccc2cnc3c4cc5c(cc4ccc3c2c1OC)OCO5
pIC50 (HCT-116): < 5.00
pIC50 (HL-60): < 5.00

COc1c(O)ccc2c[n+](C)c3c4cc5c(cc4ccc3c12)OCO5
pIC50 (HCT-116): < 5.00
pIC50 (HL-60): < 5.00

COc1ccc2c(c[n+](C)c3c4cc5c(cc4ccc23)OCO5)c1O
pIC50 (HCT-116): 5.88
pIC50 (HL-60): 6.10

COc1cc2c(cc1OC)-c1ccc3cc4c(cc3c1N(C)C2)OCO4
pIC50 (HCT-116): 5.18
pIC50 (HL-60): 5.35

COc1cc2cnc3c4cc5c(cc4ccc3c2cc1OC)OCO5
pIC50 (HCT-116): < 5.00
pIC50 (HL-60): < 5.00

COc1cc2c(cc1O)-c1ccc3cc4c(cc3c1N(C)C2)OCO4
pIC50 (HCT-116): 5.14
pIC50 (HL-60): < 5.00

COc1c(O)ccc2c1-c1ccc3cc4c(cc3c1N(C)C2)OCO4
pIC50 (HCT-116): < 5.00
pIC50 (HL-60): < 5.00

COc1ccc2c(c1O)CN(C)c1c-2ccc2cc3c(cc12)OCO3
pIC50 (HCT-116): 5.49
pIC50 (HL-60): 5.30

COc1ccc2c(c1OC)CN(C)c1c-2ccc2cc3c(cc12)OCO3 [DIHYDROCHELERYTHRINE]
pIC50 (HCT-116): < 5.00
pIC50 (HL-60): < 5.00

COc1cc2c[n+](C)c3c4cc5c(cc4ccc3c2cc1O)OCO5
pIC50 (HCT-116): 5.47
pIC50 (HL-60): 5.48

COc1c(O)ccc2cnc3c4cc5c(cc4ccc3c12)OCO5
pIC50 (HCT-116): < 5.00
pIC50 (HL-60): < 5.00

COc1ccc2c(c1OC)-c1ccc3cc4c(cc3c1N(C)C2)OCO4
pIC50 (HCT-116): < 5.00
pIC50 (HL-60): < 5.00

COc1ccc2c[n+](C)c3c4cc5c(cc4ccc3c2c1OC)OCO5
pIC50 (HCT-116): 5.49
pIC50 (HL-60): 5.11

COc1ccc2c(c[n+](C)c3c4cc5c(cc4ccc23)OCO5)c1OC [CHELERYTHRINE CHLORIDE]
pIC50 (HCT-116): 5.67
pIC50 (HL-60): 5.52

COc1cc2cnc3c4cc5c(cc4ccc3c2cc1O)OCO5
pIC50 (HCT-116): < 5.00
pIC50 (HL-60): < 5.00
